Series [1] can be described thus: Increase in neuronal survival in embryonic chick dorsal root ganglion sensory neurons at 10 uM to 0.1 nM after 48 hrs relative to BDNF.
Series [2] can be described thus: Increase in neuronal survival in embryonic chick dorsal root ganglion sensory neurons at 10 uM to 0.1 nM after 48 hrs relative to BDNF. Type of series: functional, Gallus gallus, DRG neuron. The settings on record: in the assay text read “at 100 uM” for “at 10 uM to 0.1 nM”. Put shortly: (§1)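 Primary embryonic chick DRG sensory neuron cultures. Peptides tested in log10 increments, with surviving neurons counted after 48 h. Triplicate well counts averaged and normalised between BDNF positive (100%) and negative (0%) controls. Data given as mean ± SEM, n = 3–4. pEC20BDNF is the negative log10 of the concentration giving 20% of the BDNF survival response.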

For another series, the system named is Plasma. Kind of series: (§2) Stability in mouse plasma assessed as degradation. Type of series: ADME, cell-free. Put shortly:
(§3)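 Peptide (0.2 mg) incubated at 37 °C in single-mouse plasma diluted 50% in PBS, sampled over 24 h. Each aliquot put on ice, treated with lysine (1000 equiv) to displace protein binding, then MeCN to precipitate proteins, centrifuged at 4 °C and diluted for HPLC. Peak areas taken as ratio to 4-isopropylbenzyl alcohol internal standard, as % of t = 0; three experiments.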

Series [3] in a line: Increase in neuronal survival in embryonic chick dorsal root ganglion sensory neurons assessed as normalized neuronal survival response equivalent to 20% for BDNF after 48 hrs. The series is classed as functional, Gallus gallus, DRG neuron. Put shortly: as §1
Series [4] can be described thus: Apparent permeability across apical to basolateral side in human Caco-2 cells at 200 uM after 150 mins. The series is classed as ADME, cell-based. Put shortly:
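Caco-2 cells (passage 82–96) grown 24–25 days on polycarbonate Transwell supports (0.45 µm pore, 1.13 cm²). Basolateral samples taken every 30 min for 150 min with buffer replacement. Samples acetylated, lyophilised, redissolved in 2% TFA and centrifuged; bis-acetylated peptide quantified by LCMS. Papp given as mean ± SEM from 3–4 monolayers.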
(In general: Caco-2 cells form a polarised layer with tight junctions and transporters.)

Series [5] can be described thus: Stability in mouse plasma assessed as half life at 0.2 mg. The series is classed as ADME, cell-free. Put shortly:
as §3

A short description of series [6]: Increase in neuronal survival in embryonic chick dorsal root ganglion sensory neurons at 10 uM to 10 nM after 48 hrs relative to BDNF. Type of series: functional, Gallus gallus, DRG neuron. Put shortly:
as §1

The nature of series [7]: Increase in neuronal survival in embryonic chick dorsal root ganglion sensory neurons at 0.1 uM after 48 hrs relative to BDNF. Type of series: functional, Gallus gallus, DRG neuron. To be noted: in the assay text read “0.01 uM” for “0.1 uM”. Put shortly: as §1
Series [8] can be described thus: as §2. Type of series: ADME, cell-free. To be noted: read-out: Activity. Put shortly:
as §3

Structures are written as SMILES. Where only a bound is given, the exact number is not on record here.

`C[C@@H]1NC(=O)[C@H]2CCCN2C(=O)[C@H](CCCNC(=N)N)NC(=O)[C@H](CCCCN)NC(=O)[C@H](CCCCN)NC1=O`: the Activity in series [1] is 37.3%; in series [2], 67.7%; in the series on Plasma it was “Stable”; in series [3], 7.3. Further, in [4], the apparent permeability from apical to basolateral (Papp A→B) (usually how fast a substance crosses the layer from the apical side) at 2.5 h, 200 µM is 0.642 ×10⁻⁶ cm/s. Further, in series [5], the half-life (commonly the time in which the quantity being followed falls by half) was over 24 h.

On to `CCCCC(=O)NCCCC[C@@H]1NC(=O)[C@H]2CCCN2C(=O)[C@H](CCCNC(=N)N)NC(=O)[C@H](CCCCN)NC(=O)[C@H](CCCCN)NC1=O`, for which the Activity in series [3] amounted to 7.7; in [6] it was 39.4%. The Papp A→B at 2.5 h, 200 µM in series [4] is 0.929 ×10⁻⁶ cm/s.

For the compound `CCCCCCCCCCCCCCCC(=O)NCCCC[C@@H]1NC(=O)[C@H]2CCCN2C(=O)[C@H](CCCNC(=N)N)NC(=O)[C@H](CCCCN)NC(=O)[C@H](CCCCN)NC1=O`, the Activity was 28.4% in [7], 9.1 in series [3] and 49.4% in series [6].

Consider `CCCCCCCC(=O)NCCCC[C@@H]1NC(=O)[C@H]2CCCN2C(=O)[C@H](CCCNC(=N)N)NC(=O)[C@H](CCCCN)NC(=O)[C@H](CCCCN)NC1=O`, for which the metabolised in series [8] amounted to 20%. Besides, the Activity in series [3] was determined as 7.5; in series [6], 38.7%. In addition, in [4], the Papp A→B at 2.5 h, 200 µM is 0.922 ×10⁻⁶ cm/s. The half-life in series [5] was over 24 h.

`CCCC[C@@H]1NC(=O)[C@H]2CCCN2C(=O)[C@H](CCCNC(=N)N)NC(=O)[C@H](CCCCN)NC(=O)[C@H](CCCCN)NC1=O`: the Activity in series [3] is given as 6.2; in series [6], 36.2%. For the same compound, the Papp A→B at 2.5 h, 200 µM in series [4] turned out to be 0.288 ×10⁻⁶ cm/s.

For the compound `N=C(N)NCCC[C@@H]1NC(=O)[C@H](CCCCN)NC(=O)[C@H](CCCCN)NC(=O)[C@H](CCCCN)NC(=O)[C@H]2CCCN2C1=O`, the values for the Activity in series [3] and in series [6] were 7.5 and 60.9%, respectively.

Turning to `N=C(N)NCCC[C@@H]1NC(=O)[C@H](CCCCN)NC(=O)[C@H](CCCCN)NC(=O)[C@H](Cc2ccccc2)NC(=O)[C@H]2CCCN2C1=O`, the Activity in series [3] is recorded as 5.3; in [6], 21.8%.

(Values after ChEMBL document CHEMBL1154000, “Modified low molecular weight cyclic peptides as mimetics of BDNF with improved potency, proteolytic stability and transmembrane passage in vitro” (Bioorg Med Chem, 2009).)
